High-throughput results as filed in PubChem.
Sampled rows, rich in hits. Any-hit rate of the full collection: about 3.3%.
SENP1 FRET inh = human SENP1 catalytic domain inhibitors, primary screen, biochemical, FRET, uHTS; Sentrin-specific protease 1 (Homo sapiens), Q9P0U3; recombinant SENP1 catalytic domain, CyPet-SUMO1-YPet FRET cleavage; inhibition, % at 10 µM; actives 0.21% (n = 360,000);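 active means inhibition at least 30% at 10 µM, raw YFP signal under a set limit, fluorescence ratio 0.5 to 1.5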;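 further: 0% = enzyme with DMSO and 100% = no enzyme wells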
Target sequence (Q9P0U3 419-644 limits assumed): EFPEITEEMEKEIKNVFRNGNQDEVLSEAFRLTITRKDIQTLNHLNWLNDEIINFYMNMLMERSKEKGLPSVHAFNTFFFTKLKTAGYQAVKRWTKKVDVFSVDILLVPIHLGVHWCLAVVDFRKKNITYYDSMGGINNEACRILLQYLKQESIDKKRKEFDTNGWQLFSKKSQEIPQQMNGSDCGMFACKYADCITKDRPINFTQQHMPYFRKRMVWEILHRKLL
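Test system: recombinant human SENP1 catalytic domain, His6-tagged / Medium: pH 8 Tris buffer with EDTA, NaCl, BME, BSA, NP40, catalase / Also added: SUMO1 FRET substrate flanked by Cypet and Ypet, 25 nM / Times: 50 min reaction at room temperature / Signal: FRET, CFP and YFP emission / Control set: no-enzyme low control and enzyme-plus-DMSO high control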
SENP8 block-1 = SENP8 protease inhibitors, primary screen, biochemical, luminescence; purified SENP8, Z-RLRGG-aminoluciferin cleavage; inhibition, % at 10 µM; actives 1.2% (n = 330,000); in the data active means inhibition above about 50%
Target sequence (Q96LD8 whole entry, looked up): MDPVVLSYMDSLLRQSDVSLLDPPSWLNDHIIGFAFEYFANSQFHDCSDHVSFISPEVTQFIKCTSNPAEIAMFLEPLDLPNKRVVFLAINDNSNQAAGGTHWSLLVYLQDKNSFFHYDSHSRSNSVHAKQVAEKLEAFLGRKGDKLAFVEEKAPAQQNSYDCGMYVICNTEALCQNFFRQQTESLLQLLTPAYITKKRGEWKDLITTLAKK
SENP6 block = SENP6 protease inhibitors, primary screen, biochemical, luminescence, uHTS. AID 2599, 2010. inhibition, % at 10 µM. actives 1.8% (n = 330,000). Sentrin-specific protease 6 (Homo sapiens), Q9GZR1. Recombinant SENP6 catalytic domain, aminoluciferin luminescence;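 active means inhibition above about 50% at the single tested dose, limit read from the data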;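 further: plate controls were DMSO wells with enzyme for no effect and DMSO wells lacking enzyme for full effect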
SENP7 block = SENP7 protease inhibitors, primary screen, biochemical, luminescence, uHTS; Sentrin-specific protease 7 (Homo sapiens), Q9BQF6; recombinant SENP7, Z-RLRGG-aminoluciferin luminescence, 40 min; inhibition, % at 5 µM; actives 1.5% (n = 330,000);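 active means inhibition above about 50% at the single test dose, limit read from the data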;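 further: plate controls were DMSO with enzyme for no effect and no enzyme buffer wells for full effect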
CendR NRP1 mod = modulators of CendR peptide binding to NRP-1, primary screen, biochemical, fluorescence polarization, uHTS; Neuropilin-1 (Homo sapiens), O14786; FAM-RPARPAR peptide binding to NRP-1; inhibition, % at 25 µM; actives 0.85% (n = 360,000);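 active means inhibition or corrected inhibition above about 18%, plus a signal ratio from 0.5 to 1.5, limit read from the data, passing the limit was not always enough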
SENP8 block-2 = human SENP8 protease inhibitors, primary screen, biochemical, fluorescence, Nedd8 protein substrate, uHTS; Sentrin-specific protease 8 (Homo sapiens), Q96LD8; recombinant SENP8; inhibition, % at 20 µM; actives 0.64% (n = 360,000); AID 602440, 2012; in the data active means inhibition mostly above about 40%, no sharp cut-off; inactive means mostly below about 27%
* = called active by the depositor; / = no result given.

SMILES	SENP1 FRET inh	SENP8 block-1	SENP6 block	SENP7 block	CendR NRP1 mod	SENP8 block-2
NC(N)=N/N=C/c1cc([N+](=O)[O-])ccc1O	1.5	-4.7	-10.2	-5.9	-6.6	26.9
CCOc1ccc(Cl)cc1-c1cc(C(=O)Nc2cc(OC)c(OC)c(OC)c2)[nH]n1	1.4	/	/	/	-12.3	15.7
O=C(CSc1ccccn1)N/N=C/C=C/c1ccccc1	3.0	3.0	-10.8	6.1	22.2*	9.9
N#CCOc1ccccc1CNC[C@H]1O[C@@H](n2cnc3c(=O)[nH]c(N)nc32)[C@H](O)[C@@H]1O	-0.9	/	/	/	2.9	9.0
O=[N+]([O-])c1ccc2nc(-c3ccc(Cl)cc3)n(OCc3ccccc3)c2c1	0.9	16.3	74.5*	59.8*	-1.3	-1.5
Cc1ccc(NCCc2ccc(C)nc2)cc1	0.7	4.1	-18.1	6.3	19.9*	26.1
C(=NN1CCCCCC1)c1ccccc1	1.5	/	/	/	-12.2	11.2
CN1CCSc2ccc(C(=O)Nc3cccc(F)c3)cc21	-37.7	83.1*	94.2*	90.3*	-3.5	-418.0
NS(=O)(=O)c1cc(C(=O)NNC(=O)c2ccc3c(c2)OCO3)ccc1Cl	3.5	-2.9	-3.7	3.1	28.1*	5.5
CN1C[C@@H]2[C@@H]3C(=O)N(Cc4ccccc4)C(=O)[C@@H]3[C@](C)(C1=O)N2C(=O)c1ccc(Cl)cc1	2.2	6.1	-8.8	-2.6	31.4*	5.0
COC(=O)[C@H](CC(C)C)NC(=O)/C=C/[C@H]1O[C@@H](n2ccc(=O)[nH]c2=O)[C@H](O)[C@@H]1O	2.5	/	/	/	15.2	26.7
Cc1sc2nc3c4ccccc4c(NCc4ccco4)nn3c(=O)c2c1C	-54.1	70.7*	72.5*	76.0*	-36.7	-485.0
O=C(O)c1ccc(Nc2nc3c(s2)CCCC3)cc1	-1.1	96.2*	98.9*	100.0*	3.2	-87.6
C#CCOCCOCCOCCNc1nc(N2CCN(C(=O)[C@H](C(C)C)n3cc(CCO)nn3)CC2)nc(N2CCN(C(=O)[C@H](Cc3ccc(O)cc3)n3cc(CCO)nn3)CC2)n1	2.8	/	/	/	28.8*	5.5
COc1ccc(N(/N=C2\Sc3ccccc3C2=O)C(C)=O)cc1	2.7	/	/	/	-8.6	51.6*
COC(=O)C1=C(C(=O)OC)SC(=C2C(=S)C(C)(C)N(C(=O)C3CC3)c3ccccc32)S1	5.3	-5.3	9.7	10.4	1.3	41.7*
c1ccc2c(c1)OCC(c1nnc3n1-c1ccccc1SC3)O2 (stereo unspecified)	-0.2	-1.7	1.9	-0.2	45.0*	20.4
COCCN1C[C@@H](CO)O[C@@H](n2cnc3c(N(C)C)ncnc32)C1	0.5	/	/	/	-14.4	12.5
Cc1cccc(NC2=C(NC(=O)c3ccccc3)C(=O)c3ccccc3C2=O)c1	-0.7	18.3	43.5	17.4	-7.2	75.8*
Clc1ccc(CSc2ncnc3c2ncn3C2CCCCO2)cc1 (stereo unspecified)	3.1	/	/	/	-6.4	21.8
CCCCCCCCN1C(=O)[C@H](CC(=O)NCc2cccc3ccccc23)C[C@@]2(C(=O)OCC)CCCC=C12	1.3	/	/	/	-12.9	11.1
COC(=O)C1N[C@@H]([C@@H](NC(=O)COc2ccccc2)C(=O)NCc2ccccc2)SC1(C)C (stereo partly specified)	1.1	-11.1	-18.5	-5.6	31.6*	-6.0
Cc1ccc(C(O)CN2C3=NCCN3c3ccccc32)cc1 (stereo unspecified)	2.3	-0.4	-8.0	-0.9	56.0*	22.3
O=C(O)C(Cc1ccccc1)N1C(=O)C=CC1=O (stereo unspecified)	2.2	/	/	/	3.5	12.4
O=[N+]([O-])c1ccc(-c2csc(N3CCCCCC3)n2)cc1	-2.8	4.5	-13.3	1.0	0.0	28.4
Cc1ccc(NC(=O)N2CCc3ccccc3C2)cc1C	-2.1	-4.0	-11.0	-3.9	18.1	4.1
O=C(/C=C/c1ccccc1)NCCSc1ccc(Cl)cc1	2.8	-0.8	-12.4	11.5	3.7	40.2*
O=C(CSc1nnc(C2CC2)n1C1CC1)N1CCN(c2ccc(O)cc2)CC1	2.7	/	/	/	11.0	12.8
Cn1c2ccccc2c2nnc(N/N=C/c3ccc(O)cc3)nc21	2.7	8.7	-4.9	4.0	-9.0	23.0
